Source: ChEMBL document CHEMBL1153263, “3-Acrylamide-4-aryloxyindoles: synthesis, biological evaluation and metabolic stability of potent and selective EP3 receptor antagonists” (Bioorg Med Chem Lett, 2009)

What was measured:
[1] = target: T1, Prostaglandin E2 receptor EP3 subtype (Homo sapiens) (UniProt P43115); assay: Ratio IC50 for human EP3 receptor in presence of human serum to IC50 for human EP3 in absence of human serum
T1 sequence (whole entry): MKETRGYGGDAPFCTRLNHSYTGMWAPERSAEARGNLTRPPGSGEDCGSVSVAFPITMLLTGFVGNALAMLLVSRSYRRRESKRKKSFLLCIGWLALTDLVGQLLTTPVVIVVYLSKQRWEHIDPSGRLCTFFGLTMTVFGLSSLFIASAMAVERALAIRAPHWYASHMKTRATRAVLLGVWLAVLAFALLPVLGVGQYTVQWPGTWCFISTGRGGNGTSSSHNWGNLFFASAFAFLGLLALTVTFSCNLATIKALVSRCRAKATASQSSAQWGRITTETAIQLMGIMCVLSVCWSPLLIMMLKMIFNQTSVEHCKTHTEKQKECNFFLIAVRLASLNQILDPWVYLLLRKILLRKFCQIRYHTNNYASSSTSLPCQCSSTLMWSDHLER

[2] = target: T2, Prostaglandin E2 receptor EP3 subtype (Homo sapiens, UniProt P43115); assay: Displacement of [3H]PGE2 from human EP3 receptor at 20 uM in presence of 10% human serum
T2 sequence (P43115 whole entry): T1 sequence (whole entry)

[3] = target: T2, Prostaglandin E2 receptor EP3 subtype; assay: Displacement of [3H]PGE2 from human EP3 receptor at 20 uM in presence of normal buffer
[4] = Metabolic stability in rat liver microsome assessed as compound remaining at 5 uM after 30 mins; type: ADME; conditions: liver microsomes, read-out: Stability
How it was run: (§1)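 Liver microsomes at 0.8 mg/mL protein incubated with compound at 5 µM. Percent parent remaining after 30 min measured by LC–MS/MS.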

[5] = Metabolic stability in human liver microsome assessed as compound remaining at 5 uM after 30 mins; type: ADME; conditions: liver microsomes, read-out: Stability; how it was run: as §1
[6] = target: Prostaglandin E2 receptor EP4 subtype (Homo sapiens, UniProt P35408); assay: Displacement of radioligand from EP4 receptor
[7] = target: T3, Prostaglandin E2 receptor EP1 subtype (Homo sapiens, UniProt P34995); assay: Displacement of radioligand from EP1 receptor
T3 sequence (P34995 whole entry): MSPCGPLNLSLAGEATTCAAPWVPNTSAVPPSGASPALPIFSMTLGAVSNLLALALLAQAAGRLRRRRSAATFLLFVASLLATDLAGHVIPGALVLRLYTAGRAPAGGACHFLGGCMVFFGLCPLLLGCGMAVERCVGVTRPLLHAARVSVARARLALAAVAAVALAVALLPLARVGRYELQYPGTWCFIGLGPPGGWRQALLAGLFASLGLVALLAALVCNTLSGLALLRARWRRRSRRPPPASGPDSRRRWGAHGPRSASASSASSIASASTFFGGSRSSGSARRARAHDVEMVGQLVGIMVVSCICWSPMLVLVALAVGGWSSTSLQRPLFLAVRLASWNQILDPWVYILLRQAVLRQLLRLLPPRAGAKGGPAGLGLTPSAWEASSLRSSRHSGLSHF

[8] = target: Prostaglandin E2 receptor EP2 subtype (Homo sapiens, UniProt P43116); assay: Displacement of radioligand from EP2 receptor
[9] = target: Prostaglandin F2-alpha receptor (Homo sapiens, UniProt P43088); assay: Displacement of radioligand from FP receptor
[10] = Metabolic stability in dog liver microsome assessed as compound remaining at 5 uM after 30 mins; type: ADME, Canis lupus familiaris; conditions: liver microsomes, read-out: Stability; how it was run: as §1
Prostacyclin receptor = Prostacyclin receptor (Homo sapiens, UniProt P43119); assay: Displacement of radioligand from IP receptor
Sequence of Prostacyclin receptor (P43119 whole entry): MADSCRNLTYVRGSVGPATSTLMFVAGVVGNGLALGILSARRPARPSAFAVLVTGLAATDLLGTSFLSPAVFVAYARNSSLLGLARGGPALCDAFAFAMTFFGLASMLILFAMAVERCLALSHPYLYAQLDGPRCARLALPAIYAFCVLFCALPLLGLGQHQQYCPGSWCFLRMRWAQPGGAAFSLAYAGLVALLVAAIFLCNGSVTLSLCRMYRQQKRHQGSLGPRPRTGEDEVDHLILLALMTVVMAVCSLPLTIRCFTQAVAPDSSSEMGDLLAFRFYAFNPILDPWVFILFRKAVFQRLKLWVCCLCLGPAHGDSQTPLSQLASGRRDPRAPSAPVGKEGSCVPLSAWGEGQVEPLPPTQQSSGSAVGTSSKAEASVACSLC

Sequence of Prostaglandin E2 receptor EP4 subtype (P35408 whole entry): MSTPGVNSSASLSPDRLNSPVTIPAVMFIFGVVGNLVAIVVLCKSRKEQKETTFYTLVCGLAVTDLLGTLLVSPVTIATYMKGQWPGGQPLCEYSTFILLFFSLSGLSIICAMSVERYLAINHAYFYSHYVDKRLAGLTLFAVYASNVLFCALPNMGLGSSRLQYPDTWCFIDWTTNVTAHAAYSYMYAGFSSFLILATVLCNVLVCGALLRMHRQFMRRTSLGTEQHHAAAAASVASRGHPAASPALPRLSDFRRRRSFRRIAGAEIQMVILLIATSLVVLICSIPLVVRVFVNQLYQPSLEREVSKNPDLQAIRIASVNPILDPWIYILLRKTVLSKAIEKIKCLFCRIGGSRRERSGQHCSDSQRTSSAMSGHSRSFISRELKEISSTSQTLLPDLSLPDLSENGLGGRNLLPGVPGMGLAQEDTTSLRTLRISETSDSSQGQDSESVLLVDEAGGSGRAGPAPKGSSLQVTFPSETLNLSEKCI
Sequence of Prostaglandin E2 receptor EP2 subtype (P43116 whole entry): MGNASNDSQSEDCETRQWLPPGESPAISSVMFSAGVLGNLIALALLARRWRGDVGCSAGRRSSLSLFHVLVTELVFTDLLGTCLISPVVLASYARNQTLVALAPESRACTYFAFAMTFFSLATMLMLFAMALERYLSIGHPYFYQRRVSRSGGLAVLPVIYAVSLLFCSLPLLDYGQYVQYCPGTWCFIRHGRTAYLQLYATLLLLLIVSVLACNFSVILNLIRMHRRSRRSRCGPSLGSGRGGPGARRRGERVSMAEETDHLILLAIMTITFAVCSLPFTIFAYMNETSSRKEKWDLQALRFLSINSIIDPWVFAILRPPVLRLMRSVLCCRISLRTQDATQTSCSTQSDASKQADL
Sequence of Prostaglandin F2-alpha receptor (P43088 whole entry): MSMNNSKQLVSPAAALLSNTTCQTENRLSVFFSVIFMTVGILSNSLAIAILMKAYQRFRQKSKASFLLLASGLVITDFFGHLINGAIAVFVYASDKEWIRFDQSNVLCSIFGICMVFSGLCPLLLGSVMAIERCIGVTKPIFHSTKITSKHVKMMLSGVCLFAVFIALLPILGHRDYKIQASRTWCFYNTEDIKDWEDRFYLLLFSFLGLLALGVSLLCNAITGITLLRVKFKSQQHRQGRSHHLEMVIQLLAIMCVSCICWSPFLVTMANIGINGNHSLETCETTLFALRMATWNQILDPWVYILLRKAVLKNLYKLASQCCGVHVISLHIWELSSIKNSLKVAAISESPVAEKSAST

Structure (SMILES) | Ratio IC50 [1] | IC50 [2] | IC50 [3] | other results
Cn1cc(/C=C/C(=O)NS(=O)(=O)c2ccccc2F)c2c(Oc3ccc4ccccc4c3)cccc21 | 54.3 | 0.646 µM | 0.0119 µM | 
Cn1cc(/C=C/C(=O)NS(=O)(=O)c2ccc(F)c(F)c2)c2c(Oc3ccc(F)cc3F)cccc21 |  |  | 0.0185 µM | 
Cn1cc(/C=C/C(=O)NS(=O)(=O)c2ccc(F)c(F)c2)c2c(Oc3ccc(Cl)c(Cl)c3)cccc21 | 4.1 | 0.0508 µM | 0.0124 µM | remaining at 0.5 h, 5 µM [4]: 14.9%; remaining at 0.5 h, 5 µM [5]: 58.8%; IC50 [6]: 20.4 µM; IC50 [7]: > 10 µM; IC50 [8]: 4.2 µM; IC50 [9]: 2.4 µM
Cn1cc(/C=C/C(=O)NS(=O)(=O)c2ccccc2Cl)c2c(Oc3ccc4ccccc4c3)cccc21 | 91.3 | 1.68 µM | 0.0184 µM | 
Cn1cc(/C=C/C(=O)NS(=O)(=O)c2ccc(Cl)c(Cl)c2)c2c(Oc3ccc4ccccc4c3)cccc21 | 7.8 | 0.0929 µM | 0.0118 µM | 
Cn1cc(/C=C/C(=O)NS(=O)(=O)c2cccc(Cl)c2)c2c(Oc3ccc4ccccc4c3)cccc21 | 2.2 | 0.035 µM | 0.0157 µM | remaining at 0.5 h, 5 µM [4]: 33.3%; remaining at 0.5 h, 5 µM [5]: 79%; remaining at 0.5 h, 5 µM [10]: 80.6%
Cn1cc(/C=C/C(=O)NS(=O)(=O)c2ccc(F)c(F)c2)c2c(Oc3ccc(Cl)cc3)cccc21 | 28.4 | 0.776 µM | 0.0273 µM | 
COc1ccc(S(=O)(=O)NC(=O)/C=C/c2cn(C)c3cccc(Oc4ccc5ccccc5c4)c23)cc1 |  |  | 0.101 µM | 
Cn1cc(/C=C/C(=O)NS(=O)(=O)c2cccc(F)c2)c2c(Oc3ccc4ccccc4c3)cccc21 | 6.6 | 0.116 µM | 0.0175 µM | 
Cn1cc(/C=C/C(=O)NS(=O)(=O)c2ccc(F)c(F)c2)c2c(Oc3ccc(F)c(Cl)c3)cccc21 | 3 | 0.0815 µM | 0.0269 µM | remaining at 0.5 h, 5 µM [4]: 32%; IC50 (Prostacyclin receptor): 4.1 µM; remaining at 0.5 h, 5 µM [5]: 91.5%; IC50 [6]: > 10 µM; IC50 [8]: > 10 µM; IC50 [9]: 1.82 µM
Cn1cc(/C=C/C(=O)NS(=O)(=O)c2cc(F)c(F)cc2F)c2c(Oc3ccc(F)cc3F)cccc21 |  |  | 0.0848 µM | 
Cn1cc(/C=C/C(=O)NS(=O)(=O)c2ccc(F)c(F)c2)c2c(Oc3ccc(F)cc3Cl)cccc21 | 10.5 | 0.146 µM | 0.0138 µM | 
Cn1cc(/C=C/C(=O)NS(=O)(=O)c2ccc(F)c(F)c2)c2c(Oc3ccc(Cl)c(F)c3)cccc21 | 26.3 | 0.612 µM | 0.0234 µM | 
Cn1cc(/C=C/C(=O)NS(=O)(=O)c2ccc(Cl)cc2Cl)c2c(Oc3ccc4ccccc4c3)cccc21 | 28.5 | 1.54 µM | 0.0541 µM | 
Cn1cc(/C=C/C(=O)NS(=O)(=O)c2ccc(F)cc2)c2c(Oc3ccc4ccccc4c3)cccc21 | 19.4 | 0.182 µM | 0.0094 µM | 
Cn1cc(/C=C/C(=O)NS(=O)(=O)c2cc(F)c(F)cc2F)c2c(Oc3ccc(F)cc3Cl)cccc21 | 17.5 | 0.316 µM | 0.0181 µM | 
Cn1cc(/C=C/C(=O)NS(=O)(=O)c2ccc(Cl)cc2)c2c(Oc3ccc4ccccc4c3)cccc21 | 50.2 | 1.1 µM | 0.0219 µM | 
Cn1cc(/C=C/C(=O)NS(=O)(=O)c2cc(F)cc(F)c2)c2c(Oc3ccc4ccccc4c3)cccc21 | 3.5 | 0.157 µM | 0.0449 µM | 
Cn1cc(/C=C/C(=O)NS(=O)(=O)c2cc(F)c(F)cc2F)c2c(Oc3ccc(F)c(Cl)c3)cccc21 | 6.3 | 0.0611 µM | 0.0097 µM | IC50 [6]: > 10 µM; IC50 [7]: > 10 µM; IC50 [8]: > 10 µM; IC50 [9]: 3.16 µM

Now those with a lower IC50 [3], led by results:

Ratio IC50 [1] | IC50 [2] | IC50 [3] | Structure (SMILES) | other results
37 | 0.321 µM | 0.0087 µM | Cn1cc(/C=C/C(=O)NS(=O)(=O)c2cc(Cl)cc(Cl)c2)c2c(Oc3ccc4ccccc4c3)cccc21 | 
19.8 | 0.168 µM | 0.0085 µM | Cn1cc(/C=C/C(=O)NS(=O)(=O)c2cc(F)c(F)cc2F)c2c(Oc3ccc4ncccc4c3)cccc21 | 
17.7 | 0.128 µM | 0.0072 µM | Cn1cc(/C=C/C(=O)NS(=O)(=O)c2cc(F)c(F)cc2F)c2c(Oc3cnc4ccccc4n3)cccc21 | 
17.2 | 0.124 µM | 0.0072 µM | Cn1cc(/C=C/C(=O)NS(=O)(=O)c2ccc(F)c(F)c2)c2c(Oc3ccc(Cl)cc3F)cccc21 | remaining at 0.5 h, 5 µM [4]: 40%; IC50 (Prostacyclin receptor): > 10 µM; remaining at 0.5 h, 5 µM [5]: 113%; IC50 [6]: > 10 µM; IC50 [7]: > 10 µM; IC50 [8]: > 10 µM; IC50 [9]: 3.19 µM
8 | 0.0539 µM | 0.0067 µM | Cn1cc(/C=C/C(=O)NS(=O)(=O)c2cc(F)c(F)cc2F)c2c(Oc3ccc(Cl)c(F)c3)cccc21 | IC50 [6]: 10 µM; IC50 [7]: 1.37 µM; IC50 [8]: 10 µM; IC50 [9]: 2.23 µM
24.3 | 0.157 µM | 0.0065 µM | Cn1cc(/C=C/C(=O)NS(=O)(=O)c2cc(F)ccc2F)c2c(Oc3ccc4ccccc4c3)cccc21 | 
35.3 | 0.217 µM | 0.0061 µM | Cn1cc(/C=C/C(=O)NS(=O)(=O)c2ccc(F)c(F)c2)c2c(Oc3cnc4ccccc4n3)cccc21 | 
121 | 0.71 µM | 0.0059 µM | Cn1cc(/C=C/C(=O)NS(=O)(=O)c2c(F)cccc2F)c2c(Oc3ccc4ccccc4c3)cccc21 | 
 |  | 0.0051 µM | Cn1cc(/C=C/C(=O)NS(=O)(=O)c2c(F)c(F)c(F)c(F)c2F)c2c(Oc3ccc4ccccc4c3)cccc21 | 
 |  | 0.0051 µM | COc1cccc(Oc2cccc3c2c(/C=C/C(=O)NS(=O)(=O)c2cc(F)c(F)cc2F)cn3C)c1 | 
41.9 | 0.196 µM | 0.0047 µM | Cn1cc(/C=C/C(=O)NS(=O)(=O)c2ccc(F)c(F)c2)c2c(Oc3ccc(F)c(F)c3)cccc21 | 
19.4 | 0.0896 µM | 0.0046 µM | Cn1cc(/C=C/C(=O)NS(=O)(=O)c2cc(Cl)c(Cl)s2)c2c(Oc3ccc4ccccc4c3)cccc21 | 
 |  | 0.0044 µM | COc1cccc(Oc2cccc3c2c(/C=C/C(=O)NS(=O)(=O)c2ccc(F)c(F)c2)cn3C)c1 | 
35.6 | 0.156 µM | 0.0044 µM | Cn1cc(/C=C/C(=O)NS(=O)(=O)c2cc(F)c(F)cc2F)c2c(Oc3ccc(Cl)cc3F)cccc21 | 
55 | 0.209 µM | 0.0038 µM | Cn1cc(/C=C/C(=O)NS(=O)(=O)c2cc(F)c(F)cc2F)c2c(Oc3ccc(F)c(F)c3)cccc21 | 
32.7 | 0.115 µM | 0.0035 µM | Cn1cc(/C=C/C(=O)NS(=O)(=O)c2ccc(F)cc2F)c2c(Oc3ccc4ccccc4c3)cccc21 | 
5.2 | 0.0167 µM | 0.0032 µM | Cn1cc(/C=C/C(=O)NS(=O)(=O)c2cc(F)c(F)cc2F)c2c(Oc3ccc(Cl)cc3Cl)cccc21 | remaining at 0.5 h, 5 µM [4]: 39.1%; remaining at 0.5 h, 5 µM [5]: 74.7%; IC50 [6]: > 10 µM; IC50 [8]: 9.3 µM; IC50 [9]: 3.57 µM
132 | 0.393 µM | 0.003 µM | Cn1cc(/C=C/C(=O)NS(=O)(=O)c2cc(F)c(F)cc2F)c2c(Oc3ccc(Cl)cc3)cccc21 | 
17.1 | 0.0452 µM | 0.0026 µM | Cn1cc(/C=C/C(=O)NS(=O)(=O)c2cc(F)c(F)cc2F)c2c(Oc3ccc(Cl)c(Cl)c3)cccc21 | IC50 [6]: 13 µM; IC50 [7]: 5.32 µM; IC50 [8]: 7.68 µM; IC50 [9]: 4.64 µM
68.7 | 0.13 µM | 0.0019 µM | Cn1cc(/C=C/C(=O)NS(=O)(=O)c2ccc(F)c(F)c2)c2c(Oc3ccc4ncccc4c3)cccc21 | 
